Results taken from publication PMC9673116 (Poultry Science, 2022).
Read-outs that look alike come from different tables or passages of the source. Blank lines part the entries; values can stand above or below the compound they belong to.

Experiments:
[1] = Pharmacokinetic study of orally administered florfenicol in chicken; type: in vivo; settings: female, HY-Line Brown, plasma, po, 20 mg/kg
chicken BCRP = settings: ref Zhang et al., 2018; cited from earlier work
[2] = Arbor Acres broilers, ref Liu et al., 2018; cited from earlier work
BCRP = experiment: Mitoxantrone accumulation assay; type: cell-based, chicken
Method in brief: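 Hepatocytes isolated from livers of 14-day-old Arbor Acres broiler embryos, grown in M199 with transferrin, penicillin and streptomycin (37°C, 5% CO2). Exposed 24 h to CXR agonist alone or with BCRP inhibitor; untreated cells served as negative control. All wells then loaded with mitoxantrone 1 h, trypsinized, washed 3× PBS. Intracellular fluorescence read by flow cytometry at 633 nm excitation. At least 3 independent experiments, mean ± SD.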

[3] = ref Anadon et al., 2008; cited from earlier work
CYP2H1 mRNA [4] = experiment: RT-PCR analysis of CYP2H1 mRNA in chicken primary hepatocytes; type: cell-based; settings: 500 µM metyrapone 24 h
Method in brief: (§1)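 Primary broiler-embryo hepatocytes grown to 70% confluency in 6-well plates. Transfected 24 h with CXR-targeting or scrambled control siRNA, then exposed to CXR agonist 24 h. Total RNA extracted with TRIzol and reverse-transcribed. Target mRNA quantified by SYBR Green real-time PCR against β-actin, 2^−ΔΔCt method. Three independent experiments, mean ± SD.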

ABCG2 mRNA [5] = experiment: RT-PCR analysis of ABCG2 mRNA in chicken primary hepatocytes; type: cell-based; settings: hepatocytes transfected with siCXR, 500 µM metyrapone 24 h
Method in brief: as §1

BCRP protein [6] = type: in vivo; settings: metyrapone single oral 150 mg per chicken, 24 h
Method in brief: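 Third-week-old chickens (6 per group), untreated or given a single oral CXR agonist dose of 150 mg per chicken, killed by CO2 24 h later. Tissues snap-frozen. Protein extracted with RIPA and quantified by BCA. Separated by 5–12% SDS-PAGE, blotted to PVDF. Probed with anti-BCRP 1:500 and anti-β-tubulin 1:5,000 overnight at 4°C. ECL detection; densitometry normalized to β-tubulin.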

BCRP protein [7] = experiment: Western blot analysis of BCRP protein expression in chicken primary hepatocytes; type: cell-based
Method in brief: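 Primary hepatocytes exposed 24 h to a range of CXR agonist concentrations, or siRNA-knocked-down first (CXR-targeting vs scrambled) and then agonist-treated 24 h. Lysed in RIPA, protein by BCA, separated on 5–12% SDS-PAGE, transferred to PVDF. Blocked with 5% milk 1 h. Probed overnight at 4°C with anti-BCRP 1:500 and anti-β-tubulin 1:5,000, then secondary 1:4,000 1 h at 37°C. ECL detection; densitometry normalized to β-tubulin.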

CYP2H1 mRNA [8] = experiment: RT-PCR analysis of CYP2H1 mRNA in tissues of chickens treated with metyrapone; type: in vivo; settings: metyrapone single oral 150 mg per chicken, 24 h
Method in brief: (§2)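 Twelve third-week-old chickens of similar weight in two groups of 6: untreated, or a single oral CXR agonist dose of 150 mg per chicken. Killed by CO2 asphyxiation 24 h later. Tissues snap-frozen and stored −70°C. RNA extracted with TRIzol and reverse-transcribed. mRNA quantified by SYBR Green real-time PCR with β-actin reference, 2^−ΔΔCt. Mean ± SD.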

ABCG2 mRNA [9] = experiment: RT-PCR analysis of ABCG2 mRNA in tissues of chickens treated with metyrapone; type: in vivo; settings: metyrapone single oral 150 mg per chicken, 24 h
Method in brief: as §2

Vd/F [1]: 0.24 ± 0.05 L/kg | half-life [1]: 2.13 ± 0.45 h
SMILES: CS(=O)(=O)c1ccc([C@@H](O)[C@@H](CF)NC(=O)C(Cl)Cl)cc1 [Florfenicol, florfenicol]
Transport by chicken BCRP (chicken BCRP): actively transported | Absorption upon coadministration of gefitinib (a BCRP inhibitor) [2]: more extensively absorbed

SMILES: COc1ccc2c3c([nH]c2c1)[C@H](CC(C)C)N1C(=O)[C@H](CCC(=O)OC(C)(C)C)NC(=O)[C@@H]1C3 [Ko143]
Effect on metyrapone-induced mitoxantrone efflux activity (BCRP; cotreatment of Ko143 with 500 µM metyrapone): reversed

SMILES: CC1(C)S[C@@H]2[C@H](NC(=O)[C@H](N)c3ccccc3)C(=O)N2[C@H]1C(=O)O [ampicillin]
Transport by chicken BCRP (chicken BCRP): actively transported

SMILES: CCN1CCN(c2cc3c(cc2F)c(=O)c(C(=O)O)cn3C2CC2)CC1 [enrofloxacin]
Transport by chicken BCRP (chicken BCRP): actively transported

SMILES: CS(=O)(=O)c1ccc([C@@H](O)[C@H](N)CF)cc1 [florfenicol amine]
Eliminated by renal excretion as metabolite florfenicol amine [3]: 25%

Induction of CYP2H1 mRNA upon metyrapone treatment, CXR expression vector (CYP2H1 mRNA [4]; hepatocytes transfected with CXR expression vector): 5.1 fold | Induction of CYP2H1 mRNA by metyrapone after knockdown of CXR (CYP2H1 mRNA [4]; hepatocytes transfected with siCXR): 0.5 fold | CYP2H1 mRNA expression increase (CYP2H1 mRNA [8]; duodenum): 5.6 fold | Effect on expression of CYP2H1 (CYP2H1 mRNA [8]; ileum): did not influence | CYP2H1 mRNA expression increase (CYP2H1 mRNA [8]; jejunum): 1.7 fold | CYP2H1 mRNA expression increase (CYP2H1 mRNA [8]; kidney): 8 fold | CYP2H1 mRNA expression increase (CYP2H1 mRNA [8]; liver): 3.6 fold
SMILES: CC(C)(C(=O)c1cccnc1)c1cccnc1 [metyrapone, Metyrapone]
Induction of ABCG2 at the mRNA level by metyrapone after knockdown of CXR (ABCG2 mRNA [5]): 0.7 fold | BCRP protein expression increase (BCRP protein [6]; duodenum): 1.4 fold | BCRP protein expression increase (BCRP protein [6]; jejunum): 1.3 fold | BCRP protein expression increase (BCRP protein [6]; kidney): 1.6 fold | BCRP protein expression increase (BCRP protein [6]; liver): 1.6 fold | Induction of ABCG2 at the protein level by metyrapone after knockdown of CXR (BCRP protein [7]; hepatocytes transfected with siCXR, 500 µM metyrapone 24 h): 0.7 fold | BCRP protein expression, fold vs negative control cells (BCRP protein [7]; increasing concentrations of metyrapone, 24 h, chicken primary hepatocytes): up to 2.8 fold | Intracellular mitoxantrone fluorescence lower than in untreated cells (BCRP; 500 µM metyrapone pretreatment 24 h, 5 µM mitoxantrone 1 h, P < 0.01): 33% | ABCG2 mRNA expression increase (ABCG2 mRNA [9]; duodenum): 1.8 fold | Effect on expression of ABCG2 (ABCG2 mRNA [9]; ileum): did not influence | ABCG2 mRNA expression increase (ABCG2 mRNA [9]; jejunum): 1.6 fold | ABCG2 mRNA expression increase (ABCG2 mRNA [9]; kidney): 2.2 fold | ABCG2 mRNA expression increase (ABCG2 mRNA [9]; liver): 2.1 fold

SMILES: CC[C@H]1OC(=O)C[C@@H](O)[C@H](C)[C@@H](O[C@@H]2O[C@H](C)[C@@H](O)[C@H](N(C)C)[C@H]2O)[C@@H](CCN2C[C@H](C)C[C@H](C)C2)C[C@@H](C)C(=O)/C=C/C(C)=C/[C@@H]1CO[C@@H]1O[C@H](C)[C@@H](O)[C@@H](OC)[C@H]1OC [tilmicosin]
Transport by chicken BCRP (chicken BCRP): actively transported
